In brackets after ≈: the same amount, converted by molar mass. Entries after “also recorded” stand apart in the source; their conditions may differ.
How the values were obtained:
[1] = Solubility testing in PEG-300-based injectable formulation; assay type: physicochemical; conditions: for Maximum soluble dose: IP injection, injectable formulation; for Relative solubility in the PEG-300-based formulation: comparison in words; for Maximum amount that could be administered IP in the PEG-300 formulation: injection volume limit of ~0.5 mL, mice
In short: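 Formulation: 10% ethanol (v/v), 10% glycerol (v/v), 10% 2-hydroxypropyl-β-cyclodextrin (w/v), 35% PEG-300 (v/v) in water. Pre-weighed compound was dissolved or suspended in ethanol, then combined with the other components and vortexed 15 min to make a 28 mM solution or suspension. […] IP dose was limited by an injection volume of ~0.5 mL.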

[2] = test system: AkaLuc; conditions: AkaLuc with AkaLumine, intrapulmonary locations; cited from earlier work
[3] = molecular target: T1, Antares (Oplophorus gracilirostris, UniProt Q9GV45, A31E/A60N/A81I/F95D/I117V/K70R/L54V/L99Q/M102K/N193R/P142E/Q151K/Q38R/Q45L/V71I/Y165I); assay: Decay of Antares luminescence signal over time; assay type: biochemical; conditions: purified Antares, 60 min
[4] = molecular target: T1, Antares
[5] = molecular target: T1, Antares; assay: Enzymatic analysis of Antares with furimazine analogs; assay type: biochemical; conditions: purified Antares; for Vmax and thereby kcat compared to furimazine: DPBS with 0.01% FBS
[6] = molecular target: T1, Antares; assay: Hydrodynamic transfection and bioluminescence imaging of nude mice; assay type: in vivo
[7] = test system: Orange CaMBI; assay type: in vivo, mice; conditions: sustained-release HFz (P-407)
In short: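 Transgenic mice doubly hemizygous for albumin-Cre and CAG-LSL-Orange CaMBI 110, abdominal hair removed, anesthetized with IP ketamine 200 mg/kg in 100 µL water. Test compound given with poloxamer-407 in 480 µL water. Imaged in a lab-built system, time-lapse with <1 s exposures on a consumer digital camera, with vasopressin given. Decay fitted as monoexponential.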

[8] = assay type: in vivo, mice
In short: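 Male C57Bl/6 mice, 4 months old, received three daily IP injections: 12 mg P-407 in 480 µL water; 12 mg P-407 plus 1.7 mg test compound in 480 µL water; or test compound in P-407 at 1.3 or 4.2 µmol. Body weight was tracked. On day 4 mice were euthanized by CO2 and cardiac exsanguination, with terminal blood taken for CBC and serum biochemistry. Lung, liver and kidney were examined histologically.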

[9] = Substrate stability at 37 °C in DPBS with or without 10% FBS; assay type: in vitro ADME
[10] = molecular target: T1, Antares; assay: Spectral analysis of Antares with furimazine analogs; assay type: biochemical; conditions: 400 to 700 nm
[11] = physchem; conditions: aqueous with cosolvent or surfactant or cyclodextrin
[12] = previously published PEG-300-based aqueous formulation; cited from earlier work
[13] = test system: Orange CaMBI; conditions: liver; cited from earlier work
[14] = molecular target: T1, Antares; conditions: limited amount of furimazine that can be administered; cited from earlier work
[15] = 1.3 μmol IP, PEG-300 formulation, mouse liver

Structure (SMILES): Oc1c(Cc2ccccc2)nc2c(-c3ccncc3)nc(-c3ccccc3)cn12 [8pyDTZ, reference compound]
- Maximum soluble dose [1]: 4 µmol

Structure (SMILES): CN(C)c1ccc(/C=C/C=C/C2=N[C@@H](C(=O)O)CS2)cc1 [AkaLumine]
- Detectable light per reporter molecule relative to FLuc and D-luciferin [2]: ~ 13 times

Structure (SMILES): O=c1c(Cc2ccccc2)nc2c(-c3ccccc3)[nH]c(-c3ccccc3)cn1-2 [DTZ, diphenylterazine, reference compound]
- Maximum soluble dose [1]: 1 µmol

Structure (SMILES): O=c1c(Cc2ccco2)nc2c(Cc3ccccc3)[nH]c(-c3ccc(O)cc3)cn1-2 [compound A, 8-benzyl-2-(furan-2-ylmethyl)-6-(4-hydroxyphenyl)imidazo[1,2-a]pyrazin-3(7H)-one]
- Appearance at 28 mM in the PEG-300-based formulation ([1]; 28 mM, backlit image): insoluble pellet
- Decrease of light output over time compared with the other substrates [3]: decreased more rapidly over time
- Total integrated output compared with furimazine ([4]; 1.3 μmol IP, PEG-300 vehicle, liver): more total integrated output

Structure (SMILES): O=c1c(Cc2ccco2)nc2c(Cc3ccccc3)[nH]c(-c3cccc(O)c3)cn1-2 [compound B, 8-benzyl-2-(furan-2-ylmethyl)-6-(3-hydroxyphenyl)imidazo[1,2-a]pyrazin-3(7H)-one]
- Relative solubility in the PEG-300-based formulation [1]: noticeably more soluble than compounds A and C
- Maximum amount that could be administered IP in the PEG-300 formulation [1]: up to 13.3 μmol
- kcat/KM compared to furimazine [5]: higher kcat/KM
- Integrated signal over 20 min compared with Antares2-DTZ ([6]; 4.2 μmol HFz IP): significantly exceed that of Antares2-DTZ
- Integrated signal over 20 min compared with LumiScarlet-8pyDTZ ([6]; 4.2 μmol HFz IP): appeared higher than that of LumiScarlet-8pyDTZ, but narrowly missed statistical significance
- Persistence of emission ([6]; 4.2 μmol HFz IP, 20 min): uniquely sustained emission
- Time signals were bright enough to be seen by the naked eye in the dark [7]: > 1 h
- Time of peak brightness after substrate injection ([7]; liver): 24 min
- Time after injection at which brightness dropped to half of its peak ([7]; monoexponential kinetics): ~ 60 min
- Gross examination of organs and histology of liver, lung and kidney ([8]; HFz with P-407, three daily IP injections, listed as HFz): no signs of toxicity; also recorded: no abnormalities were found
- Saturating dose ([4]; IP, PEG-300 formulation, liver): 4.2 µmol
- Light (brightness) relative to the maximum/saturating dose of furimazine ([4]; substrate at saturating (maximal) dose, IP, Antares-expressing transgenic mice): approximately four-fold

Structure (SMILES): Nc1cccc(-c2cn3c(=O)c(Cc4ccco4)nc-3c(Cc3ccccc3)[nH]2)c1 [compound C, 6-(3-aminophenyl)-8-benzyl-2-(furan-2-ylmethyl)imidazo[1,2-a]pyrazin-3(7H)-one]
- Maximum amount that could be administered IP in the PEG-300 formulation [1]: 4.2 µmol

Structure (SMILES): O=c1c(Cc2ccco2)nc2c(Cc3ccccc3)[nH]c(-c3cccc(O)c3F)cn1-2 [compound D, 8-benzyl-6-(2-fluoro-3-hydroxyphenyl)-2-(furan-2-ylmethyl)imidazo[1,2-a]pyrazin-3(7H)-one]
- Vmax and thereby kcat compared to furimazine [5]: improved Vmax and thereby kcat versus furimazine
- Stability in serum compared to furimazine [9]: retaining the improved stability in serum
- Effect on emission spectrum of Antares [10]: do not alter the emission spectrum of Antares
- Signal output compared with HFz [4, 15]: brighter signal outputs than HFz

Structure (SMILES): Nc1cccc(-c2cn3c(=O)c(Cc4ccco4)nc-3c(Cc3ccccc3)[nH]2)c1F [compound E, 6-(3-amino-2-fluorophenyl)-8-benzyl-2-(furan-2-ylmethyl)imidazo[1,2-a]pyrazin-3(7H)-one]
- Vmax and thereby kcat compared to furimazine [5]: improved Vmax and thereby kcat versus furimazine
- Stability in serum compared to furimazine [9]: retaining the improved stability in serum
- Effect on emission spectrum of Antares [10]: do not alter the emission spectrum of Antares
- Improvement of signal output over HFz [4, 15]: approximately three-fold
- Signal output compared with HFz [4, 15]: brighter signal outputs than HFz

Structure (SMILES): Nc1cccc(-c2cn3c(=O)c(Cc4ccco4)nc-3c(Cc3ccccc3F)[nH]2)c1F [compound F, 6-(3-amino-2-fluorophenyl)-8-(2-fluorobenzyl)-2-(furan-2-ylmethyl)imidazo[1,2-a]pyrazin-3(7H)-one]
- Vmax and thereby kcat compared to compound E [5]: higher Vmax and thereby kcat
- Brightness compared with AkaLuc with AkaLumine ([6]; 1.3 μmol FFz IP, not statistically significant): tended to produce more brightness
- Body weight, blood chemistry, or histology ([8]; 1.3 μmol FFz in P-407 daily for three days): No abnormalities
- Blood chemistry ([8]; 4.2 μmol FFz, daily for three days): abnormal blood chemistry
- Dose that can be safely administered ([8]; in P-407, IP, mice): 1.3 µmol
- Peak signal compared to compound E ([4]; 1.3 μmol, in vivo): further increase in peak signal
- Light from mouse liver, 1.3 μmol FFz compared with 4.2 μmol HFz ([4]; IP): more light
- Light, 4.2 μmol compared with 1.3 μmol of FFz ([4]; IP): more light
- solubility [11]: 8.8 mM (≈ 3810 µg/mL)

Structure (SMILES): O=c1c(Cc2ccco2)nc2c(Cc3ccccc3)[nH]c(-c3ccccc3)cn1-2 [furimazine]
- Solubility in the PEG-300-based formulation ([1]; 35% PEG-300, 10% ethanol, 10% glycerol, 10% hydroxypropylcyclodextrin in water): 2.8 mM (≈ 1070 µg/mL)
- Relative solubility in the PEG-300-based formulation [1]: more soluble than DTZ
- Maximum dosage limited by poor aqueous solubility [12]: 1.3 µmol
- Duration of previous Orange CaMBI imaging sessions [13]: ≤ 6 min
- Photon output of Antares relative to FLuc in vivo [14]: ~ three-fold

— paper PMC10907227 (Nature methods, 2020)
